The values that follow come from ChEMBL document CHEMBL1126126, “Development, synthesis, and biological evaluation of (-)-trans-(2S,5S)-2-[3-[(2-oxopropyl)sulfonyl]-4-n-propoxy-5-(3- hydroxypropoxy)-phenyl]-5-(3,4,5-trimethoxyphenyl)tetrahydrofuran, a potent orally active platelet-activating factor (PAF) antagonist and its water-soluble prodrug phosphate ester” (J Med Chem, 1992).

Converted amounts (≈) assume the structure as drawn. The source made the active and inactive calls. The rule behind the calls is not given here.

Series [1] in a line: Water solubility at pH 7.4. The format is physicochemical. The method in brief: (§1)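 Compound combined with buffered solution at the stated pH, sonicated, shaken 1 h and filtered. Filtrate concentration measured by UV against standards of known concentration; reported in mg/mL.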
In series [2] the target is T1, C5a anaphylatoxin chemotactic receptor 1 (Homo sapiens) (UniProt P21730).
T1 sequence (whole entry): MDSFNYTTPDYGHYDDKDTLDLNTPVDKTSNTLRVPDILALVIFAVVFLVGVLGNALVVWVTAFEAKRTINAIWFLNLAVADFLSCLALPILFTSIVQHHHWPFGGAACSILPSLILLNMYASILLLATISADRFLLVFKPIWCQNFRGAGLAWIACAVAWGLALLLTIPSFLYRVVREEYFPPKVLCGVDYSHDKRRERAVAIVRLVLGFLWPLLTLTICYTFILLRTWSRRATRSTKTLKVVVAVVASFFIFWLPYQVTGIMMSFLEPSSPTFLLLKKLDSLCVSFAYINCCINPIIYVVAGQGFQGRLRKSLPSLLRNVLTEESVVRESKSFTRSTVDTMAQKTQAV
Briefly: (§2) Effect on uM; no effect.

Series [3] addresses T2, Cysteinyl leukotriene receptor 1 (Cavia porcellus) (UniProt Q2NNR5).
T2 sequence (whole entry): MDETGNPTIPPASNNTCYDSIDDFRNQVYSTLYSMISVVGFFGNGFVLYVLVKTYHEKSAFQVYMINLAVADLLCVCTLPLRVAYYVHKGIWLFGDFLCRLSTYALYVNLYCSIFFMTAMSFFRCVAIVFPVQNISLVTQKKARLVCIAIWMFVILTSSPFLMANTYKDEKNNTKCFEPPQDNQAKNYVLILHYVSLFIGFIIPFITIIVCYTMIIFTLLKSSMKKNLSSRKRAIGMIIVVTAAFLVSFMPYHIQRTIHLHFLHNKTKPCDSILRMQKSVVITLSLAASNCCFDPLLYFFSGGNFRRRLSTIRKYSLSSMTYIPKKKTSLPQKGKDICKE
Described as §2.

Series [4] addresses Leukotriene B4 receptor 1 (Homo sapiens) (UniProt Q15722). Described as §2.
The nature of series [5]: Water solubility at pH 5. The format is physicochemical. The method in brief: as §1
Series [6] can be described thus: Water solubility at pH 6. The format is physicochemical. The method in brief:
as §1

Series [7] can be described thus: Water solubility was determined. The series is classed as ADME. The method in brief: as §1
The species named for series [8] is Homo sapiens. In words: Inhibitory activity against PAF-induced aggregation of human platelets suspended in plasma. The series is classed as functional.
Series [9] has as its system Rattus norvegicus. Briefly: In vivo inhibitory activity against PAF induced plasma level of N-acetyl-beta-D-glucosaminidase (NAGA) and hematocrit (plasma extravasation) in male rat after i.v. administration. The series is classed as functional. As to conditions: iv.
The subject of series [10] is Rattus norvegicus. In words: In vivo inhibitory activity against PAF induced plasma level of N-acetyl-beta-D-glucosaminidase (NAGA) and hematocrit (plasma extravasation) in male rat after p.o. administration. The format is functional. The note with it: po.
Series [11] relates to Rattus norvegicus. In words: In vivo inhibitory activity against PAF induced plasma level of N-acetyl-beta-D-glucosaminidase (NAGA) and hematocrit (plasma extravasation) in female rat after p.o. administration. As to conditions: po. The format is functional.
Series [12] relates to Cavia porcellus. In words: In vivo inhibitory activity against PAF induced bronchoconstriction in male guinea pigs. As to conditions: read-out: ID50 (the source's name). The format is functional.
Series [13] addresses Platelet-activating factor receptor (Homo sapiens, UniProt P25105). In words: Inhibition of the binding of [3H]C18-Platelet activating factor to human platelet membrane preparation.
Series [14] relates to Cavia porcellus. Briefly: In vivo inhibitory activity against PAF induced bronchoconstriction in female guinea pigs. The note with it: read-out: ID50 (the source's name). The series is classed as functional.
The species entered for series [15] is Homo sapiens. In words: Inhibitory activity against PAF-induced aggregation of human platelets suspended in buffer [washed platelets (WP)]. The series is classed as functional.
For series [16], the system named is Rattus norvegicus. In words: Effect against PAF induced plasma level of N-acetyl-beta-D-glucosaminidase (NAGA) and plasma extravasation in male rat at a dose of 1 mg/kg by single administration after 6 hour. The series is classed as functional.
In series [17] the test system is Angiotensin II receptor (Oryctolagus cuniculus). Briefly: Effect on uM; no effect.

Sequence of Leukotriene B4 receptor 1 (Homo sapiens) (Q15722 whole entry): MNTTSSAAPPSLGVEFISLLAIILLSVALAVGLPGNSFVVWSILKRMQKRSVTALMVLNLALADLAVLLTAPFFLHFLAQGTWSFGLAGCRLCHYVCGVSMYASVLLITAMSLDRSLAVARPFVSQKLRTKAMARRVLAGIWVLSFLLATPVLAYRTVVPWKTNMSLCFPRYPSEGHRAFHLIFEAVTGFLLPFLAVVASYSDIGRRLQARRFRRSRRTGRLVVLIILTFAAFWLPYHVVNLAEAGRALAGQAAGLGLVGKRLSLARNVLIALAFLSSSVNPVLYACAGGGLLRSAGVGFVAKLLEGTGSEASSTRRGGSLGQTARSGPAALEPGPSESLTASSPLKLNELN
Sequence of Platelet-activating factor receptor (P25105 whole entry): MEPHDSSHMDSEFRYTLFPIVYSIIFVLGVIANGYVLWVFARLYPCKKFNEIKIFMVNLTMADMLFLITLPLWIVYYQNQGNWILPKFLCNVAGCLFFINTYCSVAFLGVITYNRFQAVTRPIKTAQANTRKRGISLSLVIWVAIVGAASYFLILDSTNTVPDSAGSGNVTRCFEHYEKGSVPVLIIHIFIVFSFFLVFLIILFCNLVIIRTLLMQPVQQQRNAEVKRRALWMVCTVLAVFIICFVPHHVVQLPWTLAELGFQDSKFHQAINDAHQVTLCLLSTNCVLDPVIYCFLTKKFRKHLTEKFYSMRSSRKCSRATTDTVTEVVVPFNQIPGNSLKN

One may read the solubility as the dissolved amount per volume that the medium holds. Consider `CCCOc1c(OCCCOP(=O)([O-])O)cc([C@@H]2CC[C@@H](c3cc(OC)c(OC)c(OC)c3)O2)cc1S(=O)(=O)CC(C)=O.[K+]`, for which, in series [1], the solubility was greater than 30000 µg/mL. Besides, the inhibition entry in series [2], in series [3] and in series [4] was “inactive” throughout.

In the case of `CCCOc1c(OCCCn2ccnc2)cc([C@@H]2CC[C@@H](c3cc(OC)c(OC)c(OC)c3)O2)cc1S(=O)(=O)CC(C)=O`, the solubility in [5] turned out to be 5500 µg/mL (≈ 8920 µM); in series [6], 800 µg/mL (≈ 1300 µM). The inhibition result in [2], in [3] and in series [4] was “inactive” in each case.

As a reminder, the IC50 is the concentration at which inhibition is half-maximal. Read a low IC50 as greater potency in that assay. `CCCOc1c(OC)cc([C@@H]2CC[C@@H](c3cc(OC)c(OC)c(OC)c3)O2)cc1S(=O)(=O)CCO`: the solubility in series [7] is 2 µg/mL (≈ 3.92 µM). Also, half-maximal inhibition in the series listed under Homo sapiens [8] (IC50) required 55 nM. Also, the ED50 turned out to be 0.1 mg/kg in the series on Rattus norvegicus [9], 2.3 mg/kg in the series with Rattus norvegicus [10], 0.1 mg/kg with Rattus norvegicus [11] and 0.19 mg/kg with Cavia porcellus [12].

`CCCOc1c(OC)cc([C@H]2CC[C@H](c3cc(OC)c(OC)c(OC)c3)O2)cc1S(C)(=O)=O` (single isomer, unassigned) had an IC50 in series [13] of 9 nM.

On to `CCCOc1c(OCCCO)cc([C@@H]2CC[C@@H](c3cc(OC)c(OC)c(OC)c3)O2)cc1S(=O)(=O)CC(C)=O`, for which the solubility in series [7] was found to be 100 µg/mL (≈ 176 µM). Further, the inhibition result in series [2], in series [3] and in series [4] was “inactive” in each case.

The inhibition in vivo is the drop in the measured response relative to a control, in per cent. A low value points to a weak effect. For `CCCOc1c(OCCCN2CCOCC2)cc([C@@H]2CC[C@@H](c3cc(OC)c(OC)c(OC)c3)O2)cc1S(=O)(=O)CC(C)=O`, the solubility in series [5] is 5400 µg/mL (≈ 8490 µM); in series [6] it was 900 µg/mL (≈ 1420 µM). Further, the inhibition result in series [2], in series [3], in [4] and in series [17] was “inactive” in each case. The ED50 was determined as 0.04 mg/kg in the series with Cavia porcellus [14]; 0.037 mg/kg in the series on Rattus norvegicus [9]; 0.15 mg/kg in the series on Rattus norvegicus [10]; 0.2 mg/kg with Rattus norvegicus [11]; 0.06 mg/kg with Cavia porcellus [12]. The IC50 in the series filed under Homo sapiens [15] stood at 1 nM; in the series filed under Homo sapiens [8], 19 nM; in [13] it was 2.5 nM. In the series with Rattus norvegicus [16], this compound showed an inhibition in vivo at 1 mg/kg of 60%.
